Measured values from the RNAGym collection of RNA variant scans (doi:10.1126/science.aae0568).
Fewer inactive variants are shown than the library holds.

B1: tRNA (parent)
chain: GUUCCGUUGGCGUAAUGGUAACGCGUCUCCCUCCUAAGGAGAAGACUGCGGGUUCGAGUCCCGUACGGAACG

Variants of: B1
Assay: yeast fitness relative to wild type (ratio to wild type); higher = fitter; tRNA-Arg(CCU), competitive growth, 37 C, YPD
Outline: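 Variants of the tRNA-Arg(CCU) gene, chemically synthesised with a 3% per-site mutation rate at 69 sites, were placed at the native genomic locus in Saccharomyces cerevisiae. The pooled strains were competed in YPD at 37°C for 24 hours in six parallel replicates. Gene amplicons from the start population and from each end population were read by 100-nucleotide paired-end sequencing. Darwinian fitness relative to wild type came from changes in genotype frequencies; genotypes needed ≥ 100 starting reads, and estimates < 0.5 were set to 0.5.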

First: GUUCCGUUGGCGUAAUGGUAACGCGUCUCCCUCCUGAGGAGAAGACUGCGGGUUCGAGUCCCGUACGGCACG [A36G A69C]
Second: GUUCCGUUGGCGUAAUGGUAACGCGUCUCCCUCCUGAGGAGAAGACUGCGGGUUCGAGUCCCGUACGGUACG [A36G A69U]
The yeast fitness of the first is higher: 1.05 for the first, 1.02 for the second.

Going from GUUCCGUUGGCGUAAUGGUAACGCGUCUCCCUCCUGAGGAGAAGCCUGCGGGUUCGAGUCCCGUACGGUACG [A36G A45C A69U] to GUUCCGUUGGCGUAAUGGUAACGCGUCUCCCUCCUGAGGAGACGGCUGCGGGUUCGAGUCCCGUACGGAACG [A36G A43C A45G], the yeast fitness rises from 0.806 to 0.906.

Compared with GUUCCGUUGGCGUAAUGGUAACGCGUCUCCCUCCUGAGGAGAUGACUCCGGGUUCGAGUCCCGUACGGAACG [A36G A43U G48C], GUUCCGUUGGCGUAAUGGUAACGCGUCUCCCUCCUGAGGAGAAGAUUGCGGGUUCGAGUCCCGUACGGAACG [A36G C46U] is higher in yeast fitness: 0.556 for the first, 0.952 for the second.

GUUCCGUUGGCGUAAUGGUAACGCGUCUCCCUCCUGAGGAGAAGACUGCGGGUUCGCGUCCCGUUCGGAACG [A36G A57C A65U] and GUUCCGUUGGCGUAAUGGUAACGCGUCUCCCUCCUGAGGAGAAGCCCACGGGUUCGAGUCCCGUACGGAACG [A36G A45C U47C G48A] cannot be ordered by yeast fitness: no more than 0.5 for the first, no more than 0.5 for the second.

First: GUUCCGUUGGCGUAAUGGUAACGCGUCUCCCUCCUGAGGAGAAGACUGUGGGUUCGAGUCCCGUACGGACCG [A36G C49U A70C]
Second: GUUCCGUUGGCGUAAUGGUAACGCGUCUCCCUCCUGAGGAGAAGACUGCGGGUUCGAGUCCCGUGCGGAACG [A36G A65G]
The yeast fitness of the first is lower: 0.663 for the first, 0.831 for the second.

First: GUUCCGUUGGCGUAAUGGUAACGCGUCUCCCUCCUGAGGAGAAGACUGCGGGUUCGAGUCCCGUCCGGAACG [A36G A65C]
Second: GUUCCGUUGGCGUAAUGGUAACGCGUCUCCCUCCUGAGGAGUAGACUGCGGGUUCGUGUCCCGUACGGAACG [A36G A42U A57U]
The yeast fitness of the first is higher: 0.9 for the first, no more than 0.5 for the second.

Compared with GUUCCGUUGGCGUAAUGGUAACGCGUCUCCCUCCUGAGGAGAAGACUGCGGGUUCGAGUCCCGUUCGGACCG [A36G A65U A70C], GUUCCGUUGGCGUAAUGGUAACGCGUCUCCCUCCUGAGGAGAAGAUUGCGGGUUCGAGUCCCGUACGGUACG [A36G C46U A69U] is higher in yeast fitness: 0.684 for the first, 0.841 for the second.

First: GUUCCGUUGGCGUAAUGGUAACGCGUCUCCCUCCUGAGGAGAAGGCUGCGGGUUCGAGUCCCGUUCUGAACG [A36G A45G A65U G67U]
Second: GUUCCGUUGGCGUAAUGGUAACGCGUCUCCCUCCUGAGGAGAAGACUGAGGGUUCGAGUCCCGUACGGAACG [A36G C49A]
The yeast fitness of the first is lower: no more than 0.5 for the first, 0.799 for the second.

Going from GUUCCGUUGGCGUAAUGGUAACGCGUCUCCCUCCUGAGGAGAAGACUGGGGGUUCGAGUCCCGUACGGAACG [A36G C49G] to GUUCCGUUGGCGUAAUGGUAACGCGUCUCCCUCCUGAGGAGAAGACUGCGGGUUCGAGUCCCGUCCGCAACG [A36G A65C G68C], the yeast fitness falls from 0.776 to no more than 0.5.

First: GUUCCGUUGGCGUAAUGGUAACGCGUCUCCCUCCUGAGGAGACGACUGCGGGUUCGAGUCCCGCACGGAACG [A36G A43C U64C]
Second: GUUCCGUUGGCGUAAUGGUAACGCGUCUCCCUCCUGAGGAGAAGGCUGUGGGUUCGAGUCCCGUACGGAACG [A36G A45G C49U]
The yeast fitness of the first is higher: 0.687 for the first, 0.578 for the second.

First: GUUCCGUUGGCGUAAUGGUAACGCGUCUCCCUCCUGAGGAGAAGUCUGCGGGUUCGAGUCCCGUUCGGAACG [A36G A45U A65U]
Second: GUUCCGUUGGCGUAAUGGUAACGCGUCUCCCUCCUGAGGAGAAGACUGCGGGUUCGCGUCCCGUACGGAACG [A36G A57C]
The yeast fitness of the first is lower: 0.572 for the first, 0.645 for the second.

First: GUUCCGUUGGCGUAAUGGUAACGCGUCUCCCUCCUGAGGAGAAGACUGCGGGUUCGUGUCCCGUACGGAACG [A36G A57U]
Second: GUUCCGUUGGCGUAAUGGUAACGCGUCUCCCUCCUGAGGAGAAGACUGCGGGUUCGGGUCCAGUACGGAACG [A36G A57G C62A]
The yeast fitness of the first is higher: 0.859 for the first, 0.549 for the second.

Going from GUUCCGUUGGCGUAAUGGUAACGCGUCUCCCUCCUGAGGAGAAGACUGCGGGUUCGAGUCCCGUUCAGAACG [A36G A65U G67A] to GUUCCGUUGGCGUAAUGGUAACGCGUCUCCCUCCUGAGGAGAAGAGUGCGGGUUCGAGUCCCAUACGGAACG [A36G C46G G63A], the yeast fitness rises from 0.502 to 0.652.

Going from GUUCCGUUGGCGUAAUGGUAACGCGUCUCCCUCCUGAGGAGAAGUCUGCGGGUUCGAGUCCCGUACGGAACG [A36G A45U] to GUUCCGUUGGCGUAAUGGUAACGCGUCUCCCUCCUGAGGAGAAGGCUGCGGGUUCGAGUCCCGUACGGAACG [A36G A45G], the yeast fitness falls from 1.04 to 0.944.

Going from GUUCCGUUGGCGUAAUGGUAACGCGUCUCCCUCCUGAGGAGAAGCCUGCGGGUUCGAGUCCCGUACGGAACG [A36G A45C] to GUUCCGUUGGCGUAAUGGUAACGCGUCUCCCUCCUGAGGAGAGGACUGCGGGUUCGAGUCCAGUACGGAACG [A36G A43G C62A], the yeast fitness falls from 1.01 to 0.553.

First: GUUCCGUUGGCGUAAUGGUAACGCGUCUCCCUCCUGAGGAGAUGACUGCGGGUUCGAGUCCCGUACGGAACG [A36G A43U]
Second: GUUCCGUUGGCGUAAUGGUAACGCGUCUCCCUCCUGAGGAGAGGACUGCGGGUUCGAGUCCCGUACGGAACG [A36G A43G]
The yeast fitness of the first is higher: 1.01 for the first, 0.975 for the second.

Compared with GUUCCGUUGGCGUAAUGGUAACGCGUCUCCCUCCUGAGGAGAAGAUUGCGGGUUCGCGUCCCGUACGGAACG [A36G C46U A57C], GUUCCGUUGGCGUAAUGGUAACGCGUCUCCCUCCUGAGGAGAAGAGUGUGGGUUCGAGUCCCGUACGGAACG [A36G C46G C49U] is higher in yeast fitness: no more than 0.5 for the first, 0.763 for the second.

Going from GUUCCGUUGGCGUAAUGGUAACGCGUCUCCCUCCUGAGGAGUAGACUGCGGGCUCGAGUCCCGUACGGAACG [A36G A42U U53C] to GUUCCGUUGGCGUAAUGGUAACGCGUCUCCCUCCUGAGGAGAAGGCUGCGGGUUCGAGUCCCGUUCGGAACG [A36G A45G A65U], the yeast fitness rises from no more than 0.5 to 0.54.

Going from GUUCCGUUGGCGUAAUGGUAACGCGUCUCCCUCCUGAGGAGAAGACUGUGGGUUCGAGUCUCGUACGGAACG [A36G C49U C61U] to GUUCCGUUGGCGUAAUGGUAACGCGUCUCCCUCCUGAGGAGAAGACUGGGGGUUCGAGUCCCAUACGGCCCG [A36G C49G G63A A69C A70C], the yeast fitness falls from 0.654 to no more than 0.5.
